Source: the EternaBench riboswitch data

Assays:
MS2 coat protein [1] = experiment: apparent Kd, MS2 coat protein; higher = weaker binding; RNA-MaP array; theophylline 2 mM where present
Summary of the method: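 Designs were transcribed by stalled E. coli RNA polymerase on Illumina sequencing-chip clusters. They were titrated with SNAP-549-labelled MS2 coat protein from 0.7 or 1.5 nM, doubling to 3 µM, without and then with constant ligand. Buffer: 100 mM Tris-HCl pH 7.5, 80 mM KCl, 4 mM MgCl2, BSA, DTT, yeast tRNA, Tween-20. Green signal was normalised to red-channel RNA signal and control-cluster median Fmax. Apparent Kd is the median of filtered per-cluster binding-curve fits.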

MS2 coat protein [2] = experiment: apparent Kd, MS2 coat protein; higher = weaker binding; RNA-MaP array
Summary of the method: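 Sequenced DNA templates on an Illumina sequencing chip were transcribed into the designed RNAs. These were incubated at room temperature in Tris-HCl pH 7.5 buffer containing KCl, MgCl2, BSA, DTT, tRNA and Tween20 with fluorescently labeled MS2 coat protein at 1.5 nM to 3 μM, with or without input ligand. Apparent Kd is the median of binding-curve fits per cluster, and designs with fewer than 10 clusters measured were excluded.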

[3] = designed as: OFF switch for theophylline, no ligand
[4] = ligand present: theophylline, designed as: OFF switch for theophylline
[5] = designed as: ON switch for theophylline, no ligand
[6] = ligand present: theophylline, designed as: ON switch for theophylline
[7] = designed as: OFF switch for flavin mononucleotide, no ligand
[8] = ligand present: flavin mononucleotide, designed as: OFF switch for flavin mononucleotide
[9] = designed as: ON switch for flavin mononucleotide, no ligand
[10] = ligand present: flavin mononucleotide, designed as: ON switch for flavin mononucleotide
[11] = designed as: ON switch for tryptophan, no ligand
[12] = ligand present: tryptophan, designed as: ON switch for tryptophan

Sequence | apparent Kd (MS2 coat protein [2]; [7]) [nM] | apparent Kd (MS2 coat protein [2]; [8]) [nM] | apparent Kd (MS2 coat protein [2]; [9]) [nM] | apparent Kd (MS2 coat protein [2]; [10]) [nM] | further results
AACAUGAGGACGGAUACCAGUCACAUGAGGAUCACCCAUGUACAUGAGGAUCACCCAUGUGGCCCUUGGCAGCCGCAUGUGAUCA |  |  |  |  | apparent Kd (MS2 coat protein [1]; [3]): 327 nM; apparent Kd (MS2 coat protein [1]; [4]): 473 nM
AACCGAGGCUAUCCUCUAAGAAAAUGUGAUACCAGAAUAAUUUUAUUCCCUUGGCAGCAUGACAUGAGGAUCACCCAUGUGUCUU |  |  |  |  | apparent Kd (MS2 coat protein [1]; [5]): 187 nM; apparent Kd (MS2 coat protein [1]; [6]): 151 nM
UCGCAUUGCUCAGAUACCAGACAUGAGGAUCACCCAUGUACCAAGGUACCCGAAAGGAAUGUCCCUUGGCAGCUGAGCAAUGCGU |  |  |  |  | apparent Kd (MS2 coat protein [1]; [3]): 9.82 nM; apparent Kd (MS2 coat protein [1]; [4]): 23.6 nM
CCAUACGUAACUGAUACCAGUGUACUGACAUGAGGAUCACCCAUGUUGGGUUUUGUUGUACACCCUUGGCAGCAGAAUCGUAUGG |  |  |  |  | apparent Kd (MS2 coat protein [1]; [3]): 69 nM; apparent Kd (MS2 coat protein [1]; [4]): 101 nM
AUGUUUGUGUGAGAUACCAGUGAGGCCACAUGAGGAUCACCCAUGUCCCUCACUCCGGCCCACCCUUGGCAGCUCUUAUAGUAAA |  |  |  |  | apparent Kd (MS2 coat protein [1]; [3]): 9.5 nM; apparent Kd (MS2 coat protein [1]; [4]): 39.4 nM
GAUGAACUAUUCGAUACCAGACCACAUGAGGAUCACCCAUGUGUGUUUCGUCCUUAGCCGGUCCCUUGGCAGCGAAUAGUUUAUC |  |  |  |  | apparent Kd (MS2 coat protein [1]; [3]): 20.2 nM; apparent Kd (MS2 coat protein [1]; [4]): 30.3 nM
GGGAAACAUGAGGAUCACCCAUGUAAGGAUAUAGAAGAUUCAACAUUCAAGAAUGAGACUAGAAGGUACAGAUC | 20.2 | 17.9 |  |  | 
ACUCGGGGUUGAGGAUAUUCGACUCGAUCUCCACAUGAGGAUCACCCAUGUCAGGACUGACCGGUGAAGAAGGCAACCGUACAU |  |  | 16.2 | 5.67 | 
GGCUGCGAUGGCGGAAAUUAUUUACAUAGGCGAGGACCGGUACGGCCGCCACUCGAACGUACAUGAGGAUCACCCAUGUGAUAAU |  |  |  |  | apparent Kd (MS2 coat protein [2]; [11]): 71.8 nM; apparent Kd (MS2 coat protein [2]; [12]): 26.5 nM
GGCAAGUGAUAGAAGGGAUACAUGAGGAUCACCCAUGUAAGGGCGAAGCCUACCCUCCUUAAAGAUCAGGAUAUAUUGCAGACG | 20.3 | 19.6 |  |  | 
GACCCUACGGAGAAGGCACCUACAUGAGGAUCACCCAUGUUUGAUCGUUUGCCGGACGGCUUACGUGAGGAUAUCCAGGUACAG |  |  | 14.8 | 7.2 | 
GUGAUCAUCCGAGGAUAUUUUUCAUAGGCAUAAGGGGACAUGAGGAUCACCCAUGUAAACACCAUAAAGAAGGCGGGGCAGACC | 20 | 15.3 |  |  | 
AGACAUGAGGAUCACCCAUGUCUCGGGAUGCGUAGCUUGCACAGAAGGCAUGACCGCAACGGUGAUGAGGAUAUGUCGUACCAA |  |  | 25.9 | 8.87 | 
GCGACUUUUACCGAGGAUAUGUCGUGACACACAUGAGGAUCACCCAUGUUUCUAAGUCCUGGAAUACAGAAGGCGGUAUUAAUACA |  |  | 7.53 | 5.42 | 
CCGUUUGAUCAGAAGGAACCAGUCGAACCAUGUGACAGACAUGAGGAUCACCCAUGUUCGCGCGGUUAGGAUAUGACAGCUCAG | 13.2 | 64.5 |  |  | 
UCACCAUGUCGAAACAUGAGGAUCACCCAUGUGAAUCAUGACAGAAGGUCUAUAGAAUGACGGAAGAAGGAUAUGUCAAUGCGC | 17.8 | 17.4 |  |  | 
CCCGACGAGCCUGAGAUUAAGUAAGCGGAUACCAGAGAUAGGUAGCUCCCUUGGCAGCCGUGGACAUGAGGAUCACCCAUGUCAC |  |  |  |  | apparent Kd (MS2 coat protein [2]; [3]): 11.1 nM; apparent Kd (MS2 coat protein [2]; [4]): 11.2 nM
AACAUGAGGAUCACCCAUGUUCUGCAAUAAAGUGUAUCAUAUAAGGAUAUCAGACUAAUACGAACUGAGAAGGUAUUCCUACAC |  |  | 5.3 | 4.39 | 
AGCUCGGCAGGAUAUACAUGAGGAUCACCCAUGUUUGCAGGCGCGCCGGUAGACUUUUGUAGAAGGGCCGUAUA | 44.8 | 113 |  |  | 
AUUAACAUGAGGAUCACCCAUGUGGCCCACCGAGGACCGGUACGGCCGCCACUCGUCGGAAAGGCUAAAUUUAUGAAGUCCAAAA |  |  |  |  | apparent Kd (MS2 coat protein [2]; [11]): 18.7 nM; apparent Kd (MS2 coat protein [2]; [12]): 16.1 nM
GCGGGAGCACAGAAGGCGGAACUAAAGCAAUUACCAAUAGUUAACAUGAGGAUCACCCAUGUGCCCGAGGAUAUGUCGAAAGUG |  |  | 53.2 | 10.6 | 
UUGGGACAUGAGGAUCACCCAUGUCAGGAUAUAUAUAAUCUGCGCGACGAGGGAUACAAUAGAAGGGACAACGG | 18.2 | 15.1 |  |  | 
UUAGAGAGAGGAUAUACAGAGUAUCAACUCGGCGGACAAGAACAUGAGGAUCACCCAUGUAGAAGGCUCUCAGA | 18.6 | 67.1 |  |  | 

Sequence | apparent Kd (MS2 coat protein [2]; [7]) [nM] | apparent Kd (MS2 coat protein [2]; [8]) [nM] | apparent Kd (MS2 coat protein [2]; [9]) [nM] | apparent Kd (MS2 coat protein [2]; [10]) [nM] | further results
CGAUUACUGCAGAAGGGAGGGCCACAAAACAUGAGGAUCACCCAUGUAGAACUGAACGGGACUCCUCAGGAUAUGCGCCGAGAU |  |  | 28.7 | 11.8 | 
UAUUUGGCGCUAGGAUAUAAAGGAACUAUUUAAUUAGAAGGAGCACGGGAACCUGAGGUACAUGAGGAUCACCCAUGUCUGAUA |  |  | 17.6 | 19.1 | 
GCAUUAUUAUUAGAUACCAGUGUCGCAGGCGACAUGAGGAUCACCCAUGUAAAGUUACUCCACCCUUGGCAGCUAGUUCGACUAC |  |  |  |  | apparent Kd (MS2 coat protein [2]; [5]): 103 nM; apparent Kd (MS2 coat protein [2]; [6]): 26.3 nM
CCUCACAUGAGGAUCACCCAUGUCUUUACACGAGGACCGGUACGGCCGCCACUCGUUCACAAAACAACCAGAAGUGAUGCCUACA |  |  |  |  | apparent Kd (MS2 coat protein [2]; [11]): 140 nM; apparent Kd (MS2 coat protein [2]; [12]): 169 nM
GUGCGAAUGCAAGGAUAUGUCACAUAAACUGGAACAGAAGGUGCUGCUGAACAUGAGGAUCACCCAUGUACUUGACCGGCAACU |  |  | 7.6 | 6.81 | 
GGUCGUCUAGUUAGGAUAUCAUUAUUAGAUUAAAUUGAGAAGGAACAUGAGGAUCACCCAUGUCGACAACUAUC | 7.13 | 8.12 |  |  | 
AAAGAUAACAAAGGAUAUGGAAGAAAUUAUAGGCCAGAAGGAUGGAAAUUGACAAUCGUGACAUGAGGAUCACCCAUGUAAGAA |  |  | 15.9 | 13.2 | 
GGCCUUGUUGUUAUAGGACAUGAGGAUCACCCAUGUAUAUGUAAGGAUAUGAAUCGUAAGACGCAUCAGAAGGUACAGUACUGG | 122 | 55.8 |  |  | 
GUCAACGAAGGAUAUACAGGGAUACCCGUCGAGUACGGAGCACAUGAGGAUCACCCAUGUAGAAGGUCGGUGUG | 52 | 142 |  |  | 
UUCACGUUAGGAUAUCGCGUCAGCACAGCCUGUAUGGCAAGCGAGAAGGAACAUGAGGAUCACCCAUGUCGGAC | 11.4 | 28.7 |  |  | 
GCAUACGGAUAGAAGGAACUCUACGAUACGACAUGAGGAUCACCCAUGUAAUAUCAGUUAAACGGUUAGGAUAUAUGGGUAGUC |  |  | 81.6 | 41.9 | 
GUUUUUUAAGGAUAUUCUAUUUCUAACAUGAGGAUCACCCAUGUACCCUCGUGCUAGCGAGAAGAAGGUAACAAAC | 546 | 427 |  |  | 
ACCAGGUCAGGAUAUAGUUGGCAUUUGGCUGUGCCUCACUACUAGAAGGGACAUGAGGAUCACCCAUGUUGGGC | 28.6 | 50.5 |  |  | 
CUGGGCCAAUAGAAGGGCGGGAGCGCAGGUGAUCAAACCUAUUACAUGAGGAUCACCCAUGUAACGCAGGAUAUAUCGGUUUUA | 25.4 | 48 |  |  | 
CAUAAACCCUAGAAGGGCGCAUUAUGUAGAUUCGCAGGAUAUAGGAACGGGAUCGUGUAUACAACAUGAGGAUCACCCAUGUCA |  |  | 15.4 | 14.4 | 
UAUACACAUCCACAUGAGGAUCACCCAUGUGUGCCUCGUUCCGAGGAUAUGGGCCACGAUGUUUCCCAGAAGGCGGUCGCUAUA | 15 | 12.7 |  |  | 
GACUAAUAGGAGAAGGGACAAUCUACAAUCGCGUCAGGAUAUCCGACAUGAGGAUCACCCAUGUAGAGAAGGGCGCAGCCCGGC |  |  | 24.3 | 18.3 | 
ACGAAGUGAGGAUAUACAUGAGGAUCACCCAUGUGCCCAGGGUGUGAUUGUAAAGAACGUAGAAGGCACAAUAG | 594 | 132 |  |  | 
GGACUAUCAGGAUAUACAUGAGGAUCACCCAUGUACUUUAGGUAAUGGGACUACACCGGUAGAAGGGAUUAAAG | 116 | 84.8 |  |  | 
AGGAAGACGAUGGAUACCAGACAACCAGGGAACAUGAGGAUCACCCAUGUGAUUGAAAGGGUCCCUUGGCAGCCAGAAGCCGUUG |  |  |  |  | apparent Kd (MS2 coat protein [2]; [5]): 88.3 nM; apparent Kd (MS2 coat protein [2]; [6]): 119 nM
CAGCCGGCCUAGAAGGUCGAAAUCCAAAUCGUCGAAGGAUAUAGGUCCAGAAAACAAUUACAUGAGGAUCACCCAUGUAUCCUG |  |  | 21.5 | 14.2 | 
UGUAACGAAGGAUAUACAAGAAGACAAGUGCGGCAGUACGUACAUGAGGAUCACCCAUGUAGAAGGUCGAAGGC | 7.03 | 7.66 |  |  | 
